Data: ChEMBL document CHEMBL1129536, “Nucleoside analogs. 14. The synthesis of antitumor activity in mice of molecular combinations of 5-fluorouracil and N-(2-Chloroethyl)-N-nitrosourea moieties separated by a three-carbon chain” (1996)

Legend:
Mus musculus [1] = assay: Antitumor effect against Colon 38 Adenocarcinoma was determined by the percent of median tumor volume of treated animals to median tumor volume of control animals by saline at dose 50 mg/kg; format: functional
MAC15A [2] = assay: Antitumor effect against MAC15A Tumors was determined by the percent of median survival times of treated animals to median survival times of control animals by arachis oil at dose 100 mg/kg; settings: Mus musculus
MAC13 [3] = assay: Antitumor effect against MAC13 Tumors was determined by no. deaths/treated of mice by arachis oil at dose 50 mg/kg; no of deaths/treated 0/5; format: functional, Mus musculus
MAC13 [4] = assay: Antitumor effect against MAC13 Tumors was determined by the percent of mean weight of treated tumors to mean weight of control tumors by arachis oil at dose 50 mg/kg; format: functional, Mus musculus
MAC13 [5] = assay: Antitumor effect against MAC13 Tumors was determined by no. deaths/treated of mice by 10% DMSO/arachis oil at dose 100 mg/kg; no of deaths/treated 0/5; format: functional, Mus musculus
MAC15A [6] = assay: Antitumor effect against MAC15A Tumors was determined by the percent of median survival times of treated animals to median survival times of control animals by 10% DMSO/arachis oil at dose 100 mg/kg; settings: Mus musculus
MAC13 [7] = assay: Antitumor effect against MAC13 Tumors was determined by the percent of mean weight of treated tumors to mean weight of control tumors by 10% DMSO/arachis oil at dose 100 mg/kg; format: functional, Mus musculus
Procedure, shortened: (§1)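 MAC 13 tumors were grown in mice. Two days after transplantation, at about 2 mm³, mice were allocated by restricted randomization. Compounds were made up fresh and given ip at 0.1 mL/10 g body weight. Tumor weight was measured 21 days later, and T/C % was the mean treated tumor weight over the mean control weight; deaths among treated mice were recorded.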

Mus musculus [8] = assay: Antitumor effect against Colon 38 Adenocarcinoma was determined by the percent of median tumor volume of treated animals to median tumor volume of control animals by saline at dose 100 mg/kg; format: functional
Procedure, shortened: (§2)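 Colon 38 adenocarcinoma, serially maintained in C57Bl/6 mice, was implanted as 3 mm × 3 mm fragments sc in B6D2F1 mice (19-22 g) on day 0. Compounds were made fresh on the day of injection, either dissolved in saline (0.9% NaCl) or suspended in saline with Tween 80 […], and given ip. T/C was the median tumor volume of treated over untreated controls; T/C <42% counted as activity.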

MAC15A [9] = assay: Antitumor effect against MAC15A Tumors was determined by the percent of median survival times of treated animals to median survival times of control animals by arachis oil at dose 50 mg/kg; settings: Mus musculus
[10] = Antitumor effect against MCa Mammary Carcinoma was determined by the percent of median survival times of treated animals to median survival times of control animals by 10%DMSO/water at dose 100 mg/kg; format: functional, Mus musculus
MAC13 [11] = assay: Antitumor effect against MAC13 Tumors was determined by the percent of mean weight of treated tumors to mean weight of control tumors by 10% ethanol/arachis oilat dose 100 mg/kg; format: functional, Mus musculus; procedure, shortened: as §1
[12] = Antitumor effect against MCa Mammary Carcinoma was determined by the percent of median survival times of treated animals to median survival times of control animals by 10%DMSO/water at dose 150 mg/kg; format: functional, Mus musculus
MAC13 [13] = assay: Antitumor effect against MAC13 Tumors was determined by no. deaths/treated of mice by 10% ethanol/arachis oil at dose 100 mg/kg; no of deaths/treated 0/5; format: functional, Mus musculus
MAC15A [14] = assay: Antitumor effect against MAC15A Tumors was determined by the percent of median survival times of treated animals to median survival times of control animals by 10% ethanol/arachis oil at dose 100 mg/kg; settings: Mus musculus
MAC15A [15] = assay: Antitumor effect against MAC15A Tumors was determined by the percent of median survival times of treated animals to median survival times of control animals by arachis oil at dose 90 mg/kg; settings: Mus musculus
MAC13 [16] = assay: Antitumor effect against MAC13 Tumors was determined by no. deaths/treated of mice by arachis oil at dose 135 mg/kg; no of deaths/treated 0/5; format: functional, Mus musculus
[17] = Antitumor effect against MCa Mammary Carcinoma was determined by the percent of median survival times of treated animals to median survival times of control animals by 10%DMSO/water at dose 80 mg/kg; format: functional, Mus musculus
MAC13 [18] = assay: Antitumor effect against MAC13 Tumors was determined by the percent of mean weight of treated tumors to mean weight of control tumors by arachis oil at dose 135 mg/kg; format: functional, Mus musculus; procedure, shortened: as §1
MAC15A [19] = assay: Antitumor effect against MAC15A Tumors was determined by the percent of median survival times of treated animals to median survival times of control animals by arachis oil at dose 200 mg/kg; settings: Mus musculus
MAC13 [20] = assay: Antitumor effect against MAC13 Tumors was determined by the percent of mean weight of treated tumors to mean weight of control tumors by arachis oil at dose 200 mg/kg; format: functional, Mus musculus; procedure, shortened: as §1
MAC13 [21] = assay: Antitumor effect against MAC13 Tumors was determined by no. deaths/treated of mice by arachis oil at dose 200 mg/kg; no of deaths/treated 0/10; format: functional, Mus musculus
Mus musculus [22] = assay: Antitumor effect against Colon 38 Adenocarcinoma was determined by the percent of median tumor volume of treated animals to median tumor volume of control animals by saline/Tween 80(9/1)at dose 100 mg/kg; format: functional; procedure, shortened: as §2
MAC15A [23] = assay: Antitumor effect against MAC15A Tumors was determined by the percent of median survival times of treated animals to median survival times of control animals by 10% DMSO/arachis oil at dose 200 mg/kg; settings: Mus musculus
MAC13 [24] = assay: Antitumor effect against MAC13 Tumors was determined by no. deaths/treated of mice by arachis oil at dose 200 mg/kg; no of deaths/treated 0/5; format: functional, Mus musculus
[25] = Antitumor effect against MCa Mammary Carcinoma was determined by the percent of median survival times of treated animals to median survival times of control animals by 10%DMSO/water at dose 60 mg/kg; format: functional, Mus musculus
MAC15A [26] = assay: Antitumor effect against MAC15A Tumors was determined by the percent of median survival times of treated animals to median survival times of control animals by arachis oil at dose 62.5 mg/kg; settings: Mus musculus
MAC13 [27] = assay: Antitumor effect against MAC13 Tumors was determined by the percent of mean weight of treated tumors to mean weight of control tumors by arachis oil at dose 31.25 mg/kg; format: functional, Mus musculus
MAC13 [28] = assay: Antitumor effect against MAC13 Tumors was determined by no. deaths/treated of mice by arachis oil at dose 31.25 mg/kg; no of deaths/treated 0/10; format: functional, Mus musculus
Mus musculus [29] = assay: Antitumor effect against Colon 38 Adenocarcinoma was determined by the percent of median tumor volume of treated animals to median tumor volume of control animals by saline/Tween 80(9/1) at dose 100 mg/kg; format: functional; procedure, shortened: as §2
MAC15A [30] = assay: Antitumor effect against MAC15A Tumors was determined by the percent of median survival times of treated animals to median survival times of control animals by arachis oil at dose 300 mg/kg; settings: Mus musculus
MAC13 [31] = assay: Antitumor effect against MAC13 Tumors was determined by no. deaths/treated of mice by arachis oil at dose 100 mg/kg; no of deaths/treated 0/5; format: functional, Mus musculus
MAC13 [32] = assay: Antitumor effect against MAC13 Tumors was determined by the percent of mean weight of treated tumors to mean weight of control tumors by arachis oil at dose 100 mg/kg; format: functional, Mus musculus; procedure, shortened: as §1
Mus musculus [33] = assay: Antitumor effect against Colon 38 Adenocarcinoma was determined by the percent of median tumor volume of treated animals to median tumor volume of control animals by saline/Tween 80(9/1) at dose 50 mg/kg; format: functional; procedure, shortened: as §2
MAC13 [34] = assay: Antitumor effect against MAC13 Tumors was determined by the percent of mean weight of treated tumors to mean weight of control tumors by arachis oil at dose 150 mg/kg; format: functional, Mus musculus; procedure, shortened: as §1
MAC13 [35] = assay: Antitumor effect against MAC13 Tumors was determined by no. deaths/treated of mice by arachis oil at dose 150 mg/kg; no of deaths/treated 0/5; format: functional, Mus musculus
MAC13 [36] = assay: Antitumor effect against MAC13 Tumors was determined by the percent of mean weight of treated tumors to mean weight of control tumors by 10% ethanol/arachis oil at dose 20 mg/kg; format: functional, Mus musculus; procedure, shortened: as §1
MAC15A [37] = assay: Antitumor effect against MAC15A Tumors was determined by the percent of median survival times of treated animals to median survival times of control animals by saline at dose 20 mg/kg; settings: Mus musculus
MAC13 [38] = assay: Antitumor effect against MAC13 Tumors was determined by no. deaths/treated of mice by 10% ethanol/arachis oil at dose 20 mg/kg; no of deaths/treated 0/5; format: functional, Mus musculus

## COC(CNC(=O)N(CCCl)N=O)n1c(=O)[nH]cc(F)c1=O (stereo not given)
Mus musculus [1]
  T/C: 17%
MAC15A [2]
  T/C: >850%
MAC13 [3]
  No. deaths/treated: 0
MAC13 [4]
  T/C: 11%

## COC(CCNC(=O)N(CCCl)N=O)n1c(=O)[nH]cc(F)c1=O (stereo not given)
MAC13 [5]
  No. deaths/treated: 0
MAC15A [6]
  T/C: 360%
MAC13 [7]
  T/C: 1%

## COC(CNC(=O)N(CCCl)N=O)n1cc(F)c(=O)[nH]c1=O (stereo not given)
Mus musculus [8]
  T/C: 38%
MAC15A [9]
  T/C: 200%
[10]
  T/C: 311%
MAC13 [3]
  No. deaths/treated: 0
MAC13 [4]
  T/C: 7%

## O=NN(CCCl)C(=O)NCCC(OCCO)n1cc(F)c(=O)[nH]c1=O (stereo not given)
MAC13 [11]
  T/C: 23%
[12]
  T/C: 168%
MAC13 [13]
  No. deaths/treated: 0
MAC15A [14]
  T/C: 233%

## CSC(CCNC(=O)N(CCCl)N=O)n1cc(F)c(=O)[nH]c1=O (stereo not given)
MAC15A [15]
  T/C: 200%
MAC13 [16]
  No. deaths/treated: 0
[17]
  T/C: 195%
Mus musculus [8]
  T/C: 63%
MAC13 [18]
  T/C: 0%

## O=NN(CCCl)C(=O)NCCOC(CCNC(=O)c1ccccc1C(=O)O)n1cc(F)c(=O)[nH]c1=O (stereo not given)
MAC15A [19]
  T/C: 148%
MAC13 [20]
  T/C: 103%
[10]
  T/C: 121%
MAC13 [21]
  No. deaths/treated: 0

## O=NN(CCCl)C(=O)NCCC(SCC(=O)O)n1cc(F)c(=O)[nH]c1=O (stereo not given)
Mus musculus [22]
  T/C: 0%
MAC15A [23]
  T/C: 275%
MAC13 [20]
  T/C: 31%
MAC13 [24]
  No. deaths/treated: 0

## COC(CCNC(=O)N(CCCl)N=O)n1c(=O)cc[nH]c1=O (stereo not given)
MAC13 [5]
  No. deaths/treated: 0
MAC15A [6]
  T/C: 200%
MAC13 [7]
  T/C: 43%

## CSC(CNC(=O)N(CCCl)N=O)n1cc(F)c(=O)[nH]c1=O (stereo not given)
[25]
  T/C: 189%
Mus musculus [8]
  T/C: 0%
MAC15A [26]
  T/C: 156%
MAC13 [27]
  T/C: 122%
MAC13 [28]
  No. deaths/treated: 0

## CC(C)(C)OC(CCNC(=O)N(CCCl)N=O)n1cc(F)c(=O)[nH]c1=O (stereo not given)
MAC13 [20]
  T/C: 1%
MAC13 [24]
  No. deaths/treated: 0
Mus musculus [29]
  T/C: 42%
MAC15A [30]
  T/C: 280%

## O=NN(CCCl)C(=O)NCCC(n1cc(F)c(=O)[nH]c1=O)n1c(=O)[nH]cc(F)c1=O (stereo not given)
MAC13 [5]
  No. deaths/treated: 0
MAC15A [6]
  T/C: 182%
MAC13 [7]
  T/C: 87%

## O=NN(CCCl)C(=O)NCCOC(CCO)n1cc(F)c(=O)[nH]c1=O (stereo not given)
MAC13 [31]
  No. deaths/treated: 0
MAC15A [2]
  T/C: 136%
MAC13 [32]
  T/C: 27%
Mus musculus [33]
  T/C: 68%

## COC(CCNC(=O)N(CCCl)N=O)n1cc(F)c(=O)[nH]c1=O (stereo not given)
MAC13 [34]
  T/C: 0.8%
Mus musculus [8]
  T/C: 47%
MAC15A [2]
  T/C: 233%
MAC13 [35]
  No. deaths/treated: 0

## CC1CCC(NC(=O)N(CCCl)N=O)CC1 (stereo not given) [SEMUSTINE]
MAC13 [36]
  T/C: 8%
MAC15A [37]
  T/C: 154%
MAC13 [38]
  No. deaths/treated: 0
